# Bioassay records: PubChem, several laboratories
# ABCB6 inh 2 = human ABCB6 transporter inhibition; K562-ABCB6 porphyrin accumulation, flow cytometry, 1 h; stronger effect = lower value; fluorescence ratio to DMSO, % at 10 µM; 0.19% of 360,000 active; AID 602162;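 active = fluorescence ratio to DMSO below 75%, the collection mean minus 3 SD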;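 note: signal is porphyrin accumulated inside mitochondria; 100% equals median channel fluorescence of DMSO control wells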
# Myeloid diff 2 = myeloid differentiation induction; ER-HoxA9 myeloid progenitors, lysozyme-GFP differentiation, flow cytometry; calls only at 10 µM; 1% of 360,000 active;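 active = normalized GFP-positive differentiation at or above the plate's own cutoff, the solvent-only control mean plus 3 SD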;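 note: cells exposed to compound for four days before flow analysis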
# CendR NRP1 mod = modulators of CendR peptide binding to human neuropilin-1 | O14786 | FAM-RPARPAR peptide binding to NRP-1, fluorescence polarization | inhibition, % at 25 µM | 0.85% of 360,000 active | AID 602438;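 active = inhibition or corrected inhibition above about 18%, plus a signal ratio from 0.5 to 1.5, limit read from the data, passing the limit was not always enough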
# ATG4B inhibitor = blocks human ATG4B protease cleavage of LC3 substrate; Q9Y4P1; inhibition, % at 8.33 µM; ATG4B cleavage of LC3-PLA2, NBD-HPC fluorescence, 1 h; 0.51% of 340,000 active; AID 504462; in the data active = inhibition above about 40%
# Target sequence (Q9Y4P1 whole entry, looked up): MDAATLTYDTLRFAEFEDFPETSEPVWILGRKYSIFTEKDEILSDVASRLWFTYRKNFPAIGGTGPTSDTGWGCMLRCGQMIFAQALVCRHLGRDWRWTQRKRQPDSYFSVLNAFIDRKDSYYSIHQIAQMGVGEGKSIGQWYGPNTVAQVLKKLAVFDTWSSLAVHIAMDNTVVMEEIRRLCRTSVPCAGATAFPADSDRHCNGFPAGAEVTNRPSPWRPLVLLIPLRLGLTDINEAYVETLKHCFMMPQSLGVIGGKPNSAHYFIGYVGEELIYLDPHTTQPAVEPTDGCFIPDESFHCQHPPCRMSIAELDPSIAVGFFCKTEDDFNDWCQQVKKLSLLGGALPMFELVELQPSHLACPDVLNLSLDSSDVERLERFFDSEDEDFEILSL
# Exocytosis inh = lytic granule exocytosis inhibition; inhibition, % at 10 µM; AID 651702; 0.66% of 360,000 active; TALL-104 LAMP-1 surface exposure, flow cytometry; cells stimulated with thapsigargin and PMA;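 active = inhibition above about 55%, limit read from the data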
# Arrestin-AP2 inh = human beta-arrestin and AP2 interaction inhibition; FITC-arrestin peptide / GST-AP2 beads, flow cytometry; AP2 beta2 appendage carries R879A mutation; inhibition, % at 10 µM; 0.31% of 340,000 active; AID 504490;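 active = inhibition above a set limit, near 3 SD of compounds lacking own fluorescence, cut at about 54% in these data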;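 note: plate controls were DMSO wells for no effect and 5 µM unlabelled arrestin peptide for full effect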
#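 System: GST-AP2 R879A glutathione beads | Also added: FITC-arrestin peptide, 50 nM | Times: 12 min plus 1 h, RT | Signal: Bead flow cytometry, FITC channel | Buffer or medium: PBS with 0.05% Tween 20 and 0.1% BSA | Read-out basis: Percent drop in bead-associated FITC signal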
# Myeloid diff CP1 = promotes myeloid progenitor differentiation; shares compounds with Myeloid diff 2; ER-HoxA9 myeloid progenitors, GFP/Mac1 double-positive flow; calls only; 2% of 2,300 active; AID 651706;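 active = share of green or green-and-red cells above 9 and 9% in run 1 or 4 and 3% in run 2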
# GFP autofluor = compound fluorescence in myeloid differentiation counter-screen; shares compounds with Myeloid diff 2; ER-HoxA9 myeloid progenitors, no estrogen, GFP autofluorescence flow cytometry; vehicle wells 0%, positive control 100%; fluorescence response, % (concentration not given with the values); 7.4% of 2,300 active;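 active = over 5% cells positive for green fluorescent reporter, or over 2% positive for both it and APC stain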;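 note: range taken on the double positive population between DMSO and positive control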
# Starred values were filed as active, the others as inactive; i = inactive; x = no result given; + = active, no number. Most compounds without a hit are left out; they make up all but 3.3% or so of the library.
SMILES,ABCB6 inh 2,Myeloid diff 2,CendR NRP1 mod,ATG4B inhibitor,Exocytosis inh,Arrestin-AP2 inh,Myeloid diff CP1,GFP autofluor
CNCCCOc1ccc(C)cc1OC,101,i,3,1,-1,35,i,0
O=S1(=O)N=C(N2CCN(Cc3ccccc3)CC2)c2ccccc21,94,+,11,-4,2,13,i,0
COc1ccc(N=C2SCC(=O)N2CCc2ccc(OC)c(OC)c2)cc1,100,i,5,0,-4,-11,x,x
CCCC[C@@H]1CNC(=O)C(=O)N1CCc1cccc(F)c1,102,i,-20,x,2,x,x,x
COc1cc(/C=C/C(=O)OC[C@H]2O[C@H](OC3(CO)OC(CO)C(O)C3O)[C@H](O)[C@@H](O)[C@@H]2O)ccc1O (some centres undefined),98,i,7,-3,-5,14,i,0
NS(=O)(=O)c1ccc(CNC(=O)C2CCCN2C(=O)c2cccs2)cc1 (centres undefined),103,i,2,-3,4,2,x,x
C=CCN1C(=O)C2(NNc3ccccc3O2)c2ccccc21 (centres undefined),337,i,-112,-5,5,2,i,95*
CCc1cc(=O)oc2cc(C)cc(OC(C)C(=O)NCCN3CCOCC3)c12 (centres undefined),95,i,7,-7,2,-1,x,x
O=C(O)c1cccc(S(=O)(=O)NCC2COc3ccccc3O2)c1 (centres undefined),137,i,-12,-8,-6,8,i,1
Cc1ccc2c(c1)-c1c(cnn1CC(=O)Nc1ccccc1N1CCN(C)CC1)CO2,98,i,-2,-4,4,25,i,0
CN(C)c1ccc(N=Cc2nc(-c3ccccc3)oc2OC(=O)c2ccccc2)cc1,95,i,61,-3,-3,7,x,x
Cn1c(SCC(=O)N2CCc3ccccc3C2)nnc1-c1ccncc1,98,i,-4,6,0,-17,x,x
CCCNC(=O)COC(=O)c1ccccc1OCc1ccc(Cl)cc1,98,+,7,-4,1,2,i,0
COc1ccc(S(=O)(=O)N2CCOCC2)cc1NC(=O)c1ccc2c(c1)OCO2,100,i,6,-32,-3,0,x,x
Cc1ccc(C(=O)Nc2sc3c(c2C(=O)NCc2ccco2)CCCC3)cc1,96,i,-9,0,1,2,x,x
Clc1ccc(CN2CCN(c3ncccn3)CC2)c(Cl)c1,102,i,6,14,-21,0,x,x
Cc1cc(Nc2ccccc2N2CCOCC2)n2ncnc2n1,100,i,-3,0,1,12,x,x
Cc1cccc(Cn2c(=O)n(-c3ccc(CC(=O)NCc4ccco4)cc3)c(=O)c3sccc32)c1,86,i,-11,0,3,13,i,0
O=C(CN1CCCCC1)Nc1nnc(-c2ccccc2)s1,101,i,-6,-7,-2,-3,x,x
COc1ccc(OC)c(C=NNC(=O)c2ccccc2NS(=O)(=O)c2cccs2)c1,121,+,-7,-16,-2,3,i,2
COC(=O)c1ccccc1NC(=O)c1nc2nc(C)cc(C)n2n1,95,i,6,0,0,8,i,0
CNC(=S)NNC(=O)c1sc2cc(C(F)(F)F)cnc2c1-c1cccnc1,95,i,1,1,-1,-15,x,x
O=C(CCc1ccccc1)N/N=C/c1cc(Br)ccc1O,103,i,12,-12,-2,-4,i,0
C=CCNC(=S)/N=c1/ccccn1CC,103,i,13,-13,-3,5,i,4
Cc1nn(CC(=O)NCC(C)c2ccccc2)c(=O)c2cccn12 (centres undefined),96,i,13,0,12,14,x,x
SMILES,ABCB6 inh 2,Myeloid diff 2,CendR NRP1 mod,ATG4B inhibitor,Exocytosis inh,Arrestin-AP2 inh,Myeloid diff CP1,GFP autofluor
CCCCOc1cccc(C2C(C(=O)c3ccc(C)o3)=C(O)C(=O)N2c2nnc(C)s2)c1 (centres undefined),108,+,-48,-6,9,6,i,2
CC(=O)Nc1sc(C)c(C)c1C(=O)OCC(=O)Nc1ccc(S(N)(=O)=O)cc1,104,+,-27,-10,-14,28,i,0
CN1CCN(Cc2nc3ccccc3c(=O)n2Cc2nc(-c3cccc([N+](=O)[O-])c3)cs2)CC1,108,i,-7,8,43,41,x,x
Cc1ccc(/C=C/c2onc(C)c2S(=O)(=O)N2CCC(C(=O)N3CCCCC3)CC2)cc1,99,i,8,0,14,-2,i,0
COc1ccccc1C(=O)Nc1ccc(Oc2nnc(-c3ccc(C)cc3)c3ccccc23)cc1,104,i,-5,2,-2,-10,x,x
COc1cccc(C(=O)Nc2ccc(F)cc2F)c1,99,i,17,4,-2,11,i,0
CNc1ccccc1C(C)(C)c1cc(-c2cccc(Br)c2)no1,i,+,-61,2,-7,35,i,81*
Cn1c(=O)oc2cc(NC(=O)CCl)ccc21,100,i,-10,5,9,10,i,0
O=C(CCC(=O)N1CCOc2ccc(Cl)cc21)NCCCN1CCN(c2ccccc2F)CC1,92,i,8,-4,-9,-8,i,0
CC(C)c1c(O)nc(SCCN2CCOCC2)[nH]c1=O,100,i,5,6,-2,-2,x,x
COc1ccc(S(=O)(=O)NCC2CCCO2)cc1C(=O)O (centres undefined),95,i,1,-6,6,11,x,x
Cc1ccc(N(CC(=O)NCCc2ccccc2)S(=O)(=O)c2c(C)noc2C)cc1,98,i,-6,-4,-1,9,x,x
CC(=O)C1=C(O)C=C(c2ccco2)CC1c1ccco1 (centres undefined),113,i,-16,-2,-2,20,i,0
COc1cccc2c1OC[C@@H](CO)[C@H]2N(C)C(=O)Nc1ccc(Cl)cc1Cl,95,i,-3,-10,-3,7,i,0
COC(=O)[C@]1(Cc2ccccc2)N[C@H](CN(C)C(=O)COc2ccccc2)[C@@H]2C(=O)N(C)C(=O)[C@@H]21,99,i,0,-8,-3,6,x,x
CCN(CC)C(=O)CSc1ncnc2c(-c3cccs3)nsc12,113,i,-28,8,0,16,i,1
